Reference: article PMC6980386 (Traffic (Copenhagen, Denmark), 2019)
Entries after “also recorded” stand apart in the source; their conditions may differ.

Legend:
[1] = biological target: FL huCD4 K26A (Homo sapiens, UniProt P01730, K26A); assay: CADA down-modulation of cellular huCD4; format: cell-based
Summary of the method: (§1)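 HEK293T cells, seeded overnight in DMEM with 10% serum, 1 mM sodium pyruvate and 0.075% NaHCO₃, were lipofected with full-length human CD4 (WT or mutant). Test compound in DMSO was added 6 h post-transfection as 1:5 serial dilutions (50–0.016 μM) for 48 h. Surface CD4 was stained with FITC/APC anti-CD4 (SK3) and read by flow cytometry. IC50 is 50% of the untreated signal, from four-parameter fits of ≥3 replicate experiments. FC is mutant/WT mean IC50.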

[2] = biological target: huCD4_1–32-YFP Q15A (Homo sapiens, UniProt P01730, Q15A); assay: CADA inhibition of huCD4_1–32-YFP secretion; format: cell-based
Summary of the method: (§2)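 HEK293T cells were grown in DMEM with 10% FBS and 10 mM HEPES, seeded and left to adhere overnight, then transiently transfected with plasmid by Lipofectamine. Test compound was added 6 h after transfection as a 1:5 serial dilution (50 to 0.016 μM) for 48 h. Secreted YFP in the supernatant was captured on GFP-Trap magnetic beads for 1 h, washed with PBS and measured by flow cytometry. IC50 is the concentration that halves the signal relative to the untreated control, taken from a four-parameter fit of at least three replicate experiments. FC is the mutant mean IC50 divided by the WT mean IC50.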

[3] = biological target: huCD4_1–32-YFP L12A (Homo sapiens, UniProt P01730, L12A); assay: CADA inhibition of huCD4_1–32-YFP secretion; format: cell-based
Summary of the method: as §2

[4] = biological target: huCD4_1–32-YFP G31A (Homo sapiens, UniProt P01730, G31A); assay: CADA inhibition of huCD4_1–32-YFP secretion; format: cell-based
Summary of the method: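 HEK293T cells were lipofected with human CD4 residues 1–32 fused to the N-terminus of YFP (secreted, no membrane anchor). Test compound was added 6 h post-transfection as 1:5 serial dilutions (50–0.016 μM) for 48 h. Supernatant was captured on GFP-Trap magnetic beads for 1 h, washed in PBS, and YFP was read by flow cytometry. IC50 is 50% of the untreated control, from four-parameter fits of ≥3 replicate experiments. FC is mutant/WT mean IC50.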

[5] = biological target: huCD4_1–32-YFP WT (Homo sapiens, UniProt P01730); assay: CADA inhibition of huCD4_1–32-YFP secretion; format: cell-based
Summary of the method: as §2

[6] = biological target: FL huCD4 P20L (Homo sapiens, UniProt P01730, P20L); assay: CADA down-modulation of cellular huCD4; format: cell-based; details: HEK293T, 48h
Summary of the method: as §1

[7] = tested on: mouse CD4 (mCD4); details: cell surface expression of mCD4; cited from earlier work
[8] = biological target: huCD4_1–32-YFP L10A (Homo sapiens, UniProt P01730, L10A); assay: CADA inhibition of huCD4_1–32-YFP secretion; format: cell-based
Summary of the method: as §2

[9] = biological target: FL huCD4 L11A (Homo sapiens, UniProt P01730, L11A); assay: CADA down-modulation of cellular huCD4; format: cell-based
Summary of the method: as §1

[10] = biological target: FL huCD4 Q15A;P20A (Homo sapiens, UniProt P01730, P20A/Q15A); assay: CADA down-modulation of cellular huCD4; format: cell-based; details: HEK293T, 48h
Summary of the method: as §1

[11] = biological target: FL huCD4 Q15N (Homo sapiens, UniProt P01730, Q15N); assay: CADA down-modulation of cellular huCD4; format: cell-based; details: HEK293T, 48h
Summary of the method: as §1

[12] = biological target: FL huCD4 L16A (Homo sapiens, UniProt P01730, L16A); assay: CADA down-modulation of cellular huCD4; format: cell-based
Summary of the method: as §1

[13] = biological target: huCD4_1–32-YFP H9A (Homo sapiens, UniProt P01730, H9A); assay: CADA inhibition of huCD4_1–32-YFP secretion; format: cell-based
Summary of the method: as §2

[14] = biological target: truncated huCD4 D1D2 Q15A;P20A (Homo sapiens, UniProt P01730, P20A/Q15A); assay: Cell-free in vitro translation and translocation; format: biochemical
Summary of the method: (§3)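 Truncated huCD4 D1D2 (lacking glycosylation sites and membrane anchor) was made by PCR and transcribed with T7. Proteinase K protection ran 30 min on ice and was quenched with PMSF. Products were separated by SDS-PAGE and imaged by phosphor imaging. The SP-cleaved band was normalised to the matching control. Data are from 2–5 independent experiments, compared with WT by Welch t test.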

[15] = biological target: huCD4_1–32-YFP N2A (Homo sapiens, UniProt P01730, N2A); assay: CADA inhibition of huCD4_1–32-YFP secretion; format: cell-based
Summary of the method: as §2

[16] = biological target: FL huCD4 P20A (Homo sapiens, UniProt P01730, P20A); assay: CADA down-modulation of cellular huCD4; format: cell-based
Summary of the method: as §1

[17] = biological target: FL huCD4 K33A (Homo sapiens, UniProt P01730, K33A); assay: CADA down-modulation of cellular huCD4; format: cell-based; details: HEK293T, 48h
Summary of the method: as §1

[18] = biological target: FL huCD4 T23A (Homo sapiens, UniProt P01730, T23A); assay: CADA down-modulation of cellular huCD4; format: cell-based
Summary of the method: as §1

[19] = biological target: FL huCD4 L10A (Homo sapiens, UniProt P01730, L10A); assay: CADA down-modulation of cellular huCD4; format: cell-based
Summary of the method: as §1

[20] = biological target: FL huCD4 L10A;L18A (Homo sapiens, UniProt P01730, L10A/L18A); assay: CADA down-modulation of cellular huCD4; format: cell-based; details: compared with single Leu-to-Ala mutants
Summary of the method: as §1

[21] = biological target: FL huCD4 K26R (Homo sapiens, UniProt P01730, K26R); assay: CADA down-modulation of cellular huCD4; format: cell-based; details: HEK293T, 48h
Summary of the method: as §1

[22] = biological target: FL huCD4 R3A (Homo sapiens, UniProt P01730, R3A); assay: CADA down-modulation of cellular huCD4; format: cell-based
Summary of the method: as §1

[23] = biological target: truncated huCD4 D1D2 A17V (Homo sapiens, UniProt P01730, A17V); assay: Cell-free in vitro translation and translocation; format: biochemical; details: 15 μM CADA
Summary of the method: as §3

[24] = + less, − more sensitive to CADA
[25] = read-out: Cellular huCD4 IC50 (μM) Mean, HEK293T, CADA 48h
[26] = read-out: Secreted YFP IC50 (μM) Mean, HEK293T, CADA 48h

C=C1CN(S(=O)(=O)c2ccc(C)cc2)CCCN(Cc2ccccc2)CCCN(S(=O)(=O)c2ccc(C)cc2)C1 [CADA, Cyclotriazadisulfonamide]
Cellular huCD4 FC (fold change of mean IC50 relative to WT) [1, 24]: +2.7 | IC50 [1, 25]: 1.44 µM | Secreted YFP FC (fold change of mean IC50 relative to WT) [2, 24]: >+39 | IC50 [2, 26]: > 50 µM | enhanced CADA sensitivity relative to WT [3]: 5 fold | Secreted YFP FC (fold change of mean IC50 relative to WT) [3, 24]: −5.3 | IC50 [3, 26]: 0.24 µM | Secreted YFP FC (fold change of mean IC50 relative to WT) [4, 24]: +2.0 | IC50 [4, 26]: 2.56 µM | Secreted YFP FC (fold change of mean IC50 relative to WT) [5, 24]: 1.00 | IC50 [5, 26]: 1.27 µM | sensitivity to CADA [6]: completely resistant to CADA | sensitivity of mouse CD4 to CADA [7]: not affected by CADA; also recorded: completely resistant to CADA | Secreted YFP FC (fold change of mean IC50 relative to WT) [8, 24]: −2.1 | IC50 [8, 26]: 0.6 µM | Cellular huCD4 FC (fold change of mean IC50 relative to WT) [9, 24]: −4.5 | IC50 [9, 25]: 0.12 µM | sensitivity to CADA [10]: no longer responded to CADA | sensitivity to CADA [11]: partially restored CADA sensitivity | Cellular huCD4 FC (fold change of mean IC50 relative to WT) [12, 24]: −4.9 | IC50 [12, 25]: 0.11 µM | Secreted YFP FC (fold change of mean IC50 relative to WT) [13, 24]: +1.7 | IC50 [13, 26]: 2.13 µM | inhibitory effect of CADA on protein translocation compared to WT ([14]; 15 μM CADA): responded significantly less to CADA | effect of CADA on co-translational translocation ([14]; increasing doses of CADA): full resistance to CADA | Secreted YFP FC (fold change of mean IC50 relative to WT) [15, 24]: −3.3 | IC50 [15, 26]: 0.39 µM | Cellular huCD4 FC (fold change of mean IC50 relative to WT) [16, 24]: +4.4 | IC50 [16, 25]: 2.35 µM | IC50 [17]: > 50000 nM | Cellular huCD4 FC (fold change of mean IC50 relative to WT) [18, 24]: +1.6 | IC50 [18, 25]: 0.87 µM | Cellular huCD4 FC (fold change of mean IC50 relative to WT) [19, 24]: −2.7 | IC50 [19, 25]: 0.2 µM | sensitivity to CADA [20]: further enhanced the effect | sensitivity to CADA [21]: kept full sensitivity to CADA | Cellular huCD4 FC (fold change of mean IC50 relative to WT) [22, 24]: −1.1 | IC50 [22, 25]: 0.47 µM | inhibitory effect of CADA on protein translocation compared to WT [23]: significantly reduced
